Measurements: ChEMBL document CHEMBL4020757, “Lathyrol and epoxylathyrol derivatives: Modulation of Cdr1p and Mdr1p drug-efflux transporters of Candida albicans in Saccharomyces cerevisiae model” (Bioorg Med Chem, 2017)
≈ marks a conversion by molar mass, not a printed value.

Experiments:
Saccharomyces cerevisiae [1] = assay: Antifungal activity against Saccharomyces cerevisiae AD over-expressing Candida albicans MDR1 after 48 hrs; assay type: functional
In short: (§1)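 Yeast (10⁴ cells) grown in YEPD at 30 °C for 48 h with inhibitors at 0.25-400 μM (DMSO stocks); growth read by optical density, inhibitor-free growth set as 100%. MIC80 = concentration giving 80% growth inhibition. RI = MIC80 in AD-CDR1 or AD-MDR1 divided by MIC80 in control AD1-8u⁻. Means ± SD, duplicate samples, at least three independent experiments.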

Candida albicans [2] = assay: Inhibition of Candida albicans MDR1 expressed in Saccharomyces cerevisiae AD assessed as ratio of compound MIC80 in combinantion with fluconazole to compound alone MIC80 for Saccharomyces cerevisiae AD by checkerboard method
In short: (§2)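 Checkerboard per CLSI with 10⁴ cells of AD-CDR1, AD-MDR1 or AD1-8u⁻, grown 48 h at 30 °C. Fluconazole 4-209 μM crossed with compound 0.25-400 μM, growth read by optical density. Compound FIC is the compound MIC in combination with fluconazole divided by its MIC alone.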

Candida albicans [3] = assay: Inhibition of Candida albicans CDR1 expressed in Saccharomyces cerevisiae AD assessed as potentiation of fluconazole-induced antifungal activity against Saccharomyces cerevisiae AD by checkerboard method
In short: (§3)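 Checkerboard per CLSI in AD1-8u⁻ control, AD-CDR1 or AD-MDR1 cells (10⁴ cells) grown 48 h at 30 °C. Fluconazole 4-209 μM crossed with compound 0.25-400 μM. Growth read by optical density. FIC of each agent is its MIC in combination divided by its MIC alone. FICI is the sum of the fluconazole and compound FICs, with values below 0.5 taken as synergy.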

Saccharomyces cerevisiae [4] = assay: Antifungal activity against Saccharomyces cerevisiae AD1-8u(-) after 48 hrs; assay type: functional
In short: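 S. cerevisiae AD1-8u⁻ control strain revived from glycerol stock on YEPD plates and grown in YEPD at 30 °C. 10⁴ cells exposed to compound at 0.25-400 μM for 48 h at 30 °C. Growth read as optical density, with no-inhibitor growth as 100%. MIC80 is the concentration giving 80% growth inhibition. Means ± SD of duplicates from at least three independent experiments.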

Candida albicans [5] = assay: Inhibition of Candida albicans CDR1 expressed in Saccharomyces cerevisiae AD assessed as reduction in nile red dye efflux at 70 uM after 30 mins by flow cytometry relative to control
In short: (§4)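 AD-CDR1 or AD-MDR1 cells grown in YEPD at 30 °C with shaking from OD600 0.1 to 0.25, then resuspended as a 5% suspension in 1:2 YEPD:water. Nile Red (final 7 μM) added with or without compound at 70 μM, 30 min at 30 °C. Cells washed twice and 10,000 cells analysed by flow cytometry. Efflux rate expressed relative to untreated control cells. Means ± SD, three independent experiments.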

Saccharomyces cerevisiae [6] = assay: Synergistic antifungal activity against Saccharomyces cerevisiae AD1-8u(-) assessed as ratio of compound MIC80 in combinantion with fluconazole to compound alone MIC80 by checkerboard method; assay type: functional; in short: as §2
Candida albicans [7] = assay: Inhibition of Candida albicans MDR1 expressed in Saccharomyces cerevisiae AD assessed as reduction in nile red dye efflux at 70 uM after 30 mins by flow cytometry relative to control; in short: as §4
Candida albicans [8] = assay: Inhibition of Candida albicans MDR1 expressed in Saccharomyces cerevisiae AD assessed as potentiation of fluconazole-induced antifungal activity against Saccharomyces cerevisiae AD by checkerboard method; in short: as §3
Saccharomyces cerevisiae [9] = assay: Resistance index, ratio of MIC80 for Saccharomyces cerevisiae AD over-expressing Candida albicans CDR1 to MIC80 for Saccharomyces cerevisiae AD1-8u(-); assay type: functional; in short: as §1
[10] = Lipophilicity, log P of the compound; assay type: physicochemical; details: octanol/water
Saccharomyces cerevisiae [11] = assay: Resistance index, ratio of MIC80 for Saccharomyces cerevisiae AD over-expressing Candida albicans MDR1 to MIC80 for Saccharomyces cerevisiae AD1-8u(-); assay type: functional; in short: as §1
Saccharomyces cerevisiae [12] = assay: Potentiation of fluconazole-induced antifungal activity against Saccharomyces cerevisiae AD1-8u(-) by checkerboard method; assay type: functional; in short: as §3
Candida albicans [13] = assay: Inhibition of Candida albicans CDR1 expressed in Saccharomyces cerevisiae AD assessed as ratio of compound MIC80 in combinantion with fluconazole to compound alone MIC80 for Saccharomyces cerevisiae AD by checkerboard method; in short: as §2
Saccharomyces cerevisiae [14] = assay: Antifungal activity against Saccharomyces cerevisiae AD over-expressing Candida albicans CDR1 after 48 hrs; assay type: functional; in short: as §1

Row | Structure (SMILES) | MIC80 (Saccharomyces cerevisiae [1]) [µM] | Ratio (Candida albicans [2]) | fractional inhibitory concentration index (FICI) (Candida albicans [3]) | MIC80 (Saccharomyces cerevisiae [4]) [µM] | inhibition (Candida albicans [5]) [%] | Ratio (Saccharomyces cerevisiae [6]) | inhibition (Candida albicans [7]) [%] | fractional inhibitory concentration index (FICI) (Candida albicans [8]) | Ratio (Saccharomyces cerevisiae [9]) | logP [10] | Ratio (Saccharomyces cerevisiae [11]) | fractional inhibitory concentration index (FICI) (Saccharomyces cerevisiae [12]) | Ratio (Candida albicans [13]) | MIC80 (Saccharomyces cerevisiae [14]) [µM]
1 | C/C1=C\[C@@H]2[C@H](CC[C@]3(CO3)[C@H](OC(=O)c3ccccc3)[C@H]3[C@@H](OC(=O)c4ccccc4)[C@@H](C)C[C@]3(O)C1=O)C2(C)C | 880 (≈ 492 µg/mL) | 1 | 1.4 | 896 (≈ 501 µg/mL) | 25 | 1 | 80 | 1.3 | 0.89 | 4.6 | 0.98 | 2 | 1 | 803 (≈ 449 µg/mL)
2 | C=C1CC[C@H]2[C@@H](/C=C(\C)C(=O)[C@@]3(O)C[C@H](C)[C@H](O)[C@@H]3[C@H]1OC(=O)/C=C/c1ccccc1)C2(C)C | 1010 (≈ 470 µg/mL) | 1 | 1.4 | 1080 (≈ 500 µg/mL) | 65 | 1 | 30 | 1.3 | 0.92 | 3.93 | 0.93 | 2 | 1 | 993 (≈ 461 µg/mL)
3 | C=C1CC[C@H]2[C@@H](/C=C(\C)C(=O)[C@@]3(O)C[C@H](C)[C@H](O)[C@@H]3[C@H]1OC(=O)c1ccccc1)C2(C)C | 1070 (≈ 468 µg/mL) | 1 | 1.4 | 1140 (≈ 500 µg/mL) | 85 | 1 | 35 | 1.3 | 0.95 | 3.19 | 0.93 | 2 | 1 | 1090 (≈ 478 µg/mL)
4 | C=C1CC[C@H]2[C@@H](/C=C(\C)C(=O)[C@@]3(OC(C)=O)C[C@H](C)[C@H](OC(C)=O)[C@@H]3[C@H]1OC(C)=O)C2(C)C | 2100 (≈ 967 µg/mL) | 1 | 1.4 | 543 (≈ 250 µg/mL) | 25 | 1 | 35 | 1.3 | 4 | 3.35 | 4 | 2 | 1 | 2100 (≈ 967 µg/mL)
5 | C/C1=C\[C@@H]2[C@H](CC[C@]3(CO3)[C@H](OC(=O)Cc3ccccc3)[C@H]3[C@@H](OC(=O)Cc4ccccc4)[C@@H](C)C[C@]3(O)C1=O)C2(C)C | 788 (≈ 462 µg/mL) | 1 | 1.4 | 853 (≈ 500 µg/mL) | 10 | 1 | 15 | 1.3 | 0.88 | 4.91 | 0.92 | 2 | 1 | 756 (≈ 444 µg/mL)
6 | C/C1=C\[C@@H]2[C@H](CC[C@]3(CO3)[C@H](OC(=O)c3ccc(C)cc3)[C@H]3[C@@H](OC(=O)c4ccc(C)cc4)[C@@H](C)C[C@]3(O)C1=O)C2(C)C | 803 (≈ 471 µg/mL) | 1 | 1.4 | 853 (≈ 500 µg/mL) | 30 | 1 | 25 | 1.3 | 0.92 | 5 | 0.94 | 2 | 1 | 789 (≈ 463 µg/mL)
7 | C=C1CC[C@H]2[C@@H](/C=C(\C)C(=O)[C@@]3(O)C[C@H](C)[C@H](O)[C@@H]3[C@H]1O)C2(C)C | 1480 (≈ 494 µg/mL) | 1 | 1.4 | 1500 (≈ 502 µg/mL) | 40 | 1 | 30 | 1.3 | 1.01 | 1.48 | 0.98 | 2 | 1 | 1520 (≈ 510 µg/mL)
8 | CCCC(=O)O[C@@H]1[C@@H]2[C@@H](OC(=O)CCC)[C@]3(CC[C@H]4[C@@H](/C=C(\C)C(=O)[C@@]2(OC(=O)CCC)C[C@@H]1C)C4(C)C)CO3 | 801 (≈ 449 µg/mL) | 1 | 1.4 | 892 (≈ 500 µg/mL) | 35 | 1 | 85 | 1.3 | 0.85 | 4.3 | 0.89 | 2 | 1 | 762 (≈ 427 µg/mL)
9 | CCCC(=O)O[C@@H]1[C@@H]2[C@@H](OC(C)=O)[C@]3(CC[C@H]4[C@@H](/C=C(\C)C(=O)[C@@]2(OC(C)=O)C[C@@H]1C)C4(C)C)CO3 | 901 (≈ 455 µg/mL) | 1 | 1.4 | 992 (≈ 501 µg/mL) | 10 | 1 | 25 | 1.3 | – | 2.5 | 0.9 | 2 | 1 | 1000 (≈ 505 µg/mL)
10 | C/C1=C\[C@@H]2[C@H](CC[C@]3(CO3)[C@H](OC(=O)c3ccccc3)[C@H]3[C@@H](OC(=O)c4ccccc4)[C@@H](C)C[C@]3(OC(=O)c3ccccc3)C1=O)C2(C)C | 654 (≈ 433 µg/mL) | 1 | 1.4 | 755 (≈ 500 µg/mL) | 10 | 1 | 20 | 1.3 | 0.92 | 5.99 | 0.86 | 2 | 1 | 700 (≈ 464 µg/mL)
11 | CCCCC(CC)C(=O)O[C@@H]1[C@@H]2[C@@H](OC(=O)C(CC)CCCC)[C@]3(CC[C@H]4[C@@H](/C=C(\C)C(=O)[C@@]2(O)C[C@@H]1C)C4(C)C)CO3 (stereo partly specified) | 800 (≈ 482 µg/mL) | 1 | 1.4 | 830 (≈ 500 µg/mL) | 30 | 1 | 20 | 1.3 | 0.96 | 6.45 | 0.96 | 2 | 1 | 799 (≈ 482 µg/mL)
12 | C=C1CC[C@H]2[C@@H](/C=C(\C)C(=O)[C@@]3(O)C[C@H](C)[C@H](O)[C@@H]3[C@H]1OC(=O)c1ccc(C(F)(F)F)cc1)C2(C)C | 896 (≈ 454 µg/mL) | 1 | 1.4 | 988 (≈ 500 µg/mL) | 70 | 1 | 15 | 1.3 | 0.91 | 4.16 | 0.9 | 2 | 1 | 900 (≈ 456 µg/mL)
13 | CC(=O)O[C@@H]1[C@@H]2[C@@H](OC(C)=O)[C@]3(CC[C@H]4[C@@H](/C=C(\C)C(=O)[C@@]2(OC(C)=O)C[C@@H]1C)C4(C)C)CO3 | 529 (≈ 252 µg/mL) | 1 | 1.4 | 525 (≈ 250 µg/mL) | 20 | 1 | 75 | 1.3 | 0.98 | 2.7 | 0.99 | 2 | 1 | 519 (≈ 247 µg/mL)
